The text below walks through data of ChEMBL document CHEMBL1131137, “New platelet fibrinogen receptor glycoprotein IIb-IIIa antagonists: orally active series of N-alkylated amidines with a 6,6-bicyclic template” (J Med Chem, 1998).

In data set [1] the test system is Cavia porcellus. Put plainly: Inhibition of ex vivo platelet aggregation induced by 5 uM Adenosine diphosphate (ADP) 1 hour after oral administration. The class given is functional. The gist of the method:
(§1)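 Fasted male guinea pigs dosed orally at 37 μmol/kg in saline with 0.5% Tween 80, then anesthetized with pentobarbital at 1 h and bled. PRP adjusted to 3.0 × 10⁸/mL, preincubated 2 min, and aggregated with ADP (final 5 μM). Inhibition relative to three vehicle-treated controls per experiment; mean of three animals.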

A short description of data set [2]: Solubility in saline. The following applies: read-out: S. The class given is physicochemical. Summed up:
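Solubility in saline determined by UV spectrophotometry.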

Data set [3] can be described thus: Concentration in plasma 1 hr after oral administration. The class given is ADME, cell-free. As to conditions: read-out: Plasma level. Summed up:
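Male guinea pigs starved overnight, given prodrug orally at 37 μmol/kg in saline with 0.5% Tween 80. PPP taken 1 h post-dose under pentobarbital. Bioassay: treated PPP diluted with donor PPP, mixed with donor PRP, and aggregation to 5 μM ADP read against a standard curve of PPP spiked with the active acid.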

For data set [4], the species on record is Cavia porcellus. Put plainly: In vitro inhibition of guinea pig Platelet-rich plasma (PRP) aggregation induced by 5 uM ADP. The class given is functional.
In data set [5] the target is Integrin alpha-IIb/beta-3 (Homo sapiens, UniProt P05106+P08514). Briefly: Inhibition of Fibrinogen binding to Immobilized Human Fibrinogen Receptor. The class given is protein-complex assay. Summed up: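 Human platelet GPIIb-IIIa purified (ConA-, heparin-Sepharose, Sephacryl S-300) and coated at 1.5 μg/mL in TBS with 0.0005% Triton, 24 h at 4 °C, then blocked with 3.5% BSA. Compound plus biotinylated fibrinogen (2 μg/mL before 1:1 mixing) incubated 24 h at room temperature. Detection by peroxidase-streptavidin and o-phenylenediamine, A490.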
Sequence of Integrin alpha-IIb/beta-3 (P05106 27-788 limits assumed): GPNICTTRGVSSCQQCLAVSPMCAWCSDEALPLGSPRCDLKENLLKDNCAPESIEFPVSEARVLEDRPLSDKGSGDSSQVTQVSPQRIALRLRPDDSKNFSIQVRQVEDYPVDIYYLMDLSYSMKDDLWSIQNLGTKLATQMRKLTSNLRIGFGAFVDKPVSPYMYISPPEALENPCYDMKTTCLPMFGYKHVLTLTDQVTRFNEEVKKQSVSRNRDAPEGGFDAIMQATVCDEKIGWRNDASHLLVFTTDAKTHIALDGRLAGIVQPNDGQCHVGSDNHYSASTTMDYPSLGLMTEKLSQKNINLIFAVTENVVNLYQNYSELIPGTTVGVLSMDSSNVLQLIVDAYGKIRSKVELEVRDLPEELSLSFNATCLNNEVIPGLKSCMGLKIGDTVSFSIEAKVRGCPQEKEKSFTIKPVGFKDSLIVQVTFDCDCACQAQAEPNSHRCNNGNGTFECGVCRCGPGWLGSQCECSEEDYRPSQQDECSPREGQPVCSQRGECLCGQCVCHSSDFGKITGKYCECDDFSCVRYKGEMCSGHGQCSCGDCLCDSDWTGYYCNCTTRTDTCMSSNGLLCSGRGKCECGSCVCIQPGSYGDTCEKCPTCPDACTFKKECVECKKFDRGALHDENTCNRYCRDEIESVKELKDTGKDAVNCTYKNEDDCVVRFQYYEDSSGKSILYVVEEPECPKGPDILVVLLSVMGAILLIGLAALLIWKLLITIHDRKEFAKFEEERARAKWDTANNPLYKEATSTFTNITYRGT
Sequence of Integrin alpha-IIb/beta-3 (P08514 32-887 limits assumed): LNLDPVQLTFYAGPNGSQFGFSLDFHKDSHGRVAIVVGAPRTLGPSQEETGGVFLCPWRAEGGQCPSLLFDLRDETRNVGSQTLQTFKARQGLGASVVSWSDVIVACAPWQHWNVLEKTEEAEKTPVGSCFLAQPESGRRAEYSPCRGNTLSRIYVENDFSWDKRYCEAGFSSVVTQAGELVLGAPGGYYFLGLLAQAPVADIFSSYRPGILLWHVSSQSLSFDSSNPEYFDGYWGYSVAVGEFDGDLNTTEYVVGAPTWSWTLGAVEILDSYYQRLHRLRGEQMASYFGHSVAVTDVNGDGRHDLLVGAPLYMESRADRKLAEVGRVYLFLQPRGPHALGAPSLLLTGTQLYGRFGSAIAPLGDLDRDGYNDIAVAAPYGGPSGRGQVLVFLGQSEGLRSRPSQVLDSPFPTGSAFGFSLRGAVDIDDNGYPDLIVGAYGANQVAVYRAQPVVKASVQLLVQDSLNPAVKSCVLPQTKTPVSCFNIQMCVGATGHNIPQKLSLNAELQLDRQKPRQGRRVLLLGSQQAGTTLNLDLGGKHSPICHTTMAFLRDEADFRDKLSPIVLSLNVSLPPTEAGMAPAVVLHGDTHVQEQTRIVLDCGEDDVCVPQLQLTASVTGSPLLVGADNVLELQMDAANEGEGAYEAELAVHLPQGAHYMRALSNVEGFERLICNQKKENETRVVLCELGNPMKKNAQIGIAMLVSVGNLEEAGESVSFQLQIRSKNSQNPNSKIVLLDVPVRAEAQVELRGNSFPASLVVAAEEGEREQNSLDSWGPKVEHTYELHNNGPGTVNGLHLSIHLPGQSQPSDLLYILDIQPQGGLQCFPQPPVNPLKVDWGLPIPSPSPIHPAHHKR
Sequence of Integrin alpha-IIb/beta-3 (P08514 891-1039 limits assumed): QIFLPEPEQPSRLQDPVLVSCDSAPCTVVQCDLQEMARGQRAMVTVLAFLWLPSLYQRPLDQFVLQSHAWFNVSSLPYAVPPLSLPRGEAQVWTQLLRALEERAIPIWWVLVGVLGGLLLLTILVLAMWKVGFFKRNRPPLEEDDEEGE

The next data set is filed under the species Homo sapiens. Briefly: In vitro inhibition of human Platelet-rich plasma (PRP) aggregation induced by 5 uM ADP. The class given is functional. The gist of the method:
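PRP prepared by 120g 15-min spin of citrated venous blood (3.8% citrate, 1:9) from anesthetized male guinea pigs or male human volunteers, adjusted to 2.5–3.0 × 10⁸ platelets/mL with PPP. PRP warmed 2 min at 37 °C, compound or vehicle added, then 2 min later ADP (final 5 μM). Maximum aggregation compared with control; IC50 estimated.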

The subject of data set [6] is Cavia porcellus. Put plainly: Inhibition of ex vivo platelet aggregation induced by 5 uM Adenosine diphosphate (ADP) 1 hour after oral administration at the dose of 37umol/kg. The class given is functional. Summed up: as §1

Values after ≈ are worked out from the molar mass of the structure shown. A value given as a limit tells only on which side of the number the result lay.

As to `C#CCNC(=N)c1ccc(C(=O)Nc2ccc3c(c2)CC(CC(=O)OCC)CO3)cc1` (stereo not drawn), the Inhibition (in general, the drop in the measured response relative to a control, in per cent) in the data set on Cavia porcellus [1] is 99%. For the same molecule, in data set [2], the solubility stood at 106 mg/mL (≈ 253000 µM). In addition, the concentration at 1 h in data set [3] came to 3.8 µM.

`C=CCNC(=N)c1ccc(C(=O)Nc2ccc3c(c2)CC(CC(=O)OCC)CC3)cc1` (stereo not drawn) showed an Inhibition in the data set with Cavia porcellus [1] of 21%. In addition, in data set [3], the concentration at 1 h turned out to be 0.38 µM.

In the case of `NC(=NCc1ccco1)c1ccc(C(=O)Nc2ccc3c(c2)CC(CC(=O)O)CC3)cc1` (stereo not drawn), the values for the IC50 (in the data set filed under Cavia porcellus [4]; in data set [5]) were 0.62 µM and 0.2 nM, respectively.

Turning to `N=C(N)c1ccc(C(=O)Nc2ccc3c(c2)CC(CC(=O)O)CO3)cc1` (stereo not drawn), the IC50 (commonly the concentration that gives 50% inhibition) in the data set listed under Homo sapiens was found to be 0.049 µM; in data set [5], 0.073 nM.

Consider `N=C(N)c1ccc(/C=C/c2ccc3c(c2)CC(CC(=O)O)CC3)cc1` (stereo not drawn), for which, in the data set listed under Cavia porcellus [4], the IC50 worked out at 5 µM.

As to `N=C(c1ccc(C(=O)Nc2ccc3c(c2)CC(CC(=O)O)CO3)cc1)N1CCOCC1` (stereo not drawn), the IC50 in the data set filed under Cavia porcellus [4] stood at 0.23 µM; in the data set listed under Homo sapiens, 0.066 µM; in data set [5], 0.098 nM.

In the data set on Cavia porcellus [1], `CCC/N=C(\N)c1ccc(C(=O)Nc2ccc3c(c2)CC(CC(=O)OCC)CC3)cc1` (stereo not drawn) had an Inhibition of 3%. Further, the concentration at 1 h in data set [3] was under 0.18 µM.

For the molecule `CCCNC(=N)c1ccc(C(=O)Nc2ccc3c(c2)CC(CC(=O)O)CC3)cc1` (stereo not drawn), the figures for the 50% inhibitory concentration (IC50) (in the data set listed under Cavia porcellus [4]; in the data set listed under Homo sapiens; in data set [5]) were 0.17 µM, 0.068 µM and 0.13 nM, respectively.

Consider `C#CCNC(=N)c1ccc(C(=O)Nc2ccc3c(c2)CC(CC(=O)O)CO3)cc1` (stereo not drawn), for which the IC50 was 0.35 µM in the data set listed under Cavia porcellus [4], 0.078 µM in the data set filed under Homo sapiens and 0.13 nM in data set [5].

In turn, `CCOC(=O)CC1COc2ccc(NC(=O)c3ccc(C(=N)N4CCOCC4)cc3)cc2C1` (stereo not drawn) displayed an Inhibition with Cavia porcellus [1] of 99%. The solubility in data set [2] is over 200 mg/mL. Also, the concentration at 1 h in data set [3] came to 8.4 µM.

On to `N=C(c1ccc(C(=O)Nc2ccc3c(c2)CC(CC(=O)O)CC3)cc1)N1CCOCC1` (stereo not drawn), for which the concentration for half-maximal inhibition (IC50) in the data set filed under Cavia porcellus [4] is 0.19 µM; in the data set filed under Homo sapiens, 0.08 µM; in data set [5], 0.15 nM.

Turning to `C#CC/N=C(\N)c1ccc(C(=O)Nc2ccc3c(c2)CC(CC(=O)O)CC3)cc1` (stereo not drawn), the IC50 in the data set filed under Cavia porcellus [4] was 0.3 µM; in the data set filed under Homo sapiens it was 0.1 µM; in data set [5], 0.16 nM.

`N=C(N)c1ccc(COc2ccc3ccc(CC(=O)O)cc3c2)cc1` came in with an IC50 in the data set filed under Cavia porcellus [4] of over 1000 µM.

Turning to `C#CCNC(=N)c1ccc(C(=O)Nc2ccc3c(c2)CC(CC(=O)OCC)CC3)cc1` (stereo not drawn), the Inhibition in the data set with Cavia porcellus [1] stood at 99%. Also, the solubility in data set [2] amounted to 1.5 mg/mL (≈ 3590 µM). Besides, in data set [3], the concentration at 1 h came out at 1 µM.

As for `N=C(N)c1ccc(C(=O)Nc2ccc3c(c2)CN(CC(=O)O)CC3)cc1`, the results for the IC50 in the data set filed under Cavia porcellus [4] and in the data set filed under Homo sapiens were 6.6 µM and 0.29 µM, respectively.

`N=C(N)c1ccc(COc2ccc3c(c2)CC(CC(=O)O)CC3)cc1` (stereo not drawn) came in with an IC50 in the data set filed under Homo sapiens of 1.5 µM.

Take `C=CCNC(=N)c1ccc(C(=O)Nc2ccc3c(c2)CC(CC(=O)O)CC3)cc1` (stereo not drawn): the IC50 in the data set listed under Cavia porcellus [4] was determined as 0.49 µM; in data set [5], 0.26 nM.

As for `N=C(N)c1ccc(C(=O)Nc2ccc3c(c2)CC(CC(=O)O)CC3)cc1` (stereo not drawn), the half-maximal inhibitory concentration (IC50) in the data set filed under Cavia porcellus [4] turned out to be 0.37 µM; in the data set listed under Homo sapiens, 0.057 µM; in data set [5] it was 0.12 nM. In addition, the inhibition in vivo (in general, the share of the control response that was lost under treatment) at 37 µmol/kg in the data set on Cavia porcellus [6] turned out to be 8%.

For `CCOC(=O)CC1CCc2ccc(NC(=O)c3ccc(C(=N)N)cc3)cc2C1` (stereo not drawn), the solubility in data set [2] was determined as 0.26 mg/mL (≈ 685 µM). In the data set with Cavia porcellus [6], this molecule had an inhibition in vivo at 37 µmol/kg of 41%.

Consider `CCOC(=O)CC1CCc2ccc(NC(=O)c3ccc(C(=N)NCc4ccco4)cc3)cc2C1` (stereo not drawn), for which, in the data set with Cavia porcellus [1], the Inhibition worked out at 91%. In addition, the solubility in data set [2] was found to be 1.06 mg/mL (≈ 2310 µM). Further, the concentration at 1 h in data set [3] worked out at 0.85 µM.

With `N=C(c1ccc(C(=O)Nc2ccc3c(c2)C[C@@H](CC(=O)O)CO3)cc1)N1CCOCC1`, the concentration for half-maximal inhibition (IC50) in the data set filed under Cavia porcellus [4] is 0.11 µM; in the data set listed under Homo sapiens, 0.035 µM; in data set [5], 0.12 nM.

As for `N=C(N)c1ccc(CCc2ccc3c(c2)CC(CC(=O)O)CC3)cc1` (stereo not drawn), in the data set filed under Homo sapiens, the IC50 was 0.37 µM.

For `N=C(c1ccc(C(=O)Nc2ccc3c(c2)C[C@H](CC(=O)O)CO3)cc1)N1CCOCC1`, the half-maximal inhibitory concentration (IC50) in the data set listed under Homo sapiens was determined as 0.36 µM; in data set [5], 2.6 nM.

As for `CN(C(=O)c1ccc(C(=N)N)cc1)c1ccc2c(c1)CC(CC(=O)O)CC2` (stereo not drawn), the values for the IC50 in the data set listed under Cavia porcellus [4] and in the data set listed under Homo sapiens were 1.8 µM and 0.2 µM, respectively.

Turning to `CCOC(=O)CC1COc2ccc(NC(=O)c3ccc(C(=N)N)cc3)cc2C1` (stereo not drawn), the solubility in data set [2] was 0.41 mg/mL (≈ 1070 µM). For the same molecule, the inhibition in vivo at 37 µmol/kg with Cavia porcellus [6] amounted to 40%.

As to `CCOC(=O)CC1CCc2ccc(NC(=O)c3ccc(C(=N)N4CCOCC4)cc3)cc2C1` (stereo not drawn), the Inhibition in the data set with Cavia porcellus [1] was found to be 98%. Moreover, in data set [2], the solubility is over 200 mg/mL. For the same molecule, in data set [3], the concentration at 1 h was 7.3 µM.

Take `N=C(N)c1ccc(NC(=O)c2ccc3c(c2)CC(CC(=O)O)CC3)cc1` (stereo not drawn): the IC50 in the data set filed under Cavia porcellus [4] is 0.23 µM; in the data set filed under Homo sapiens, 0.046 µM.
